Measurements reported in ChEMBL document CHEMBL4038333, “Nonacidic Farnesoid X Receptor Modulators” (J Med Chem, 2017).
Active and inactive are the calls of the source. No cut-off for these calls is given here.

Columns and labels:
Assay type in all cases: cell-based
[1] = molecular target: Vitamin D3 receptor (Homo sapiens) (UniProt P11473); experiment: Transactivation of GAL4-tagged human VDR isoform 1 ligand binding domain (119 to 427 residues) expressed in HEK293T cells at 1 uM after 12 to 14 hrs by dual-glo luciferase reporter gene assay; settings: HEK-293T
Vitamin D3 receptor (Homo sapiens), sequence (P11473 whole entry, the tested form may be a part, canonical isoform): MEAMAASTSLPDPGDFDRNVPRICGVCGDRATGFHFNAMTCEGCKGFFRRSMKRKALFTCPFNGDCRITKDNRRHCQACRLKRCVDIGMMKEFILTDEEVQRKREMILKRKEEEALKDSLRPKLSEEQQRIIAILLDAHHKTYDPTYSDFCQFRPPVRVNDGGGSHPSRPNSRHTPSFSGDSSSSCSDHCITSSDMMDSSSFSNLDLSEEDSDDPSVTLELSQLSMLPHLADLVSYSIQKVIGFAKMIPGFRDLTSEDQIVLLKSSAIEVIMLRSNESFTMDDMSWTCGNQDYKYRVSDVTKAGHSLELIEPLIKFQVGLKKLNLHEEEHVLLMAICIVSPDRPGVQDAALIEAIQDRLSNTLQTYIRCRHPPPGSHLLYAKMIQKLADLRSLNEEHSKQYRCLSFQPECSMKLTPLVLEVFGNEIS
How it was run: (§1)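 Run as a selectivity screen against each listed receptor (14 nuclear receptors plus TGR5), in both agonist and antagonist modes. Test concentration was 1 µM, with n = 3.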

[2] = molecular target: Retinoic acid receptor RXR-beta (Homo sapiens) (UniProt P28702); experiment: Transactivation of GAL4-tagged human RXRbeta isoform 1 ligand binding domain (294 to 533 residues) expressed in HEK293T cells at 1 uM after 12 to 14 hrs by dual-glo luciferase reporter gene assay; settings: HEK-293T; how it was run: as §1
Retinoic acid receptor RXR-beta (Homo sapiens), sequence (P28702 whole entry, the tested form may be a part, canonical isoform): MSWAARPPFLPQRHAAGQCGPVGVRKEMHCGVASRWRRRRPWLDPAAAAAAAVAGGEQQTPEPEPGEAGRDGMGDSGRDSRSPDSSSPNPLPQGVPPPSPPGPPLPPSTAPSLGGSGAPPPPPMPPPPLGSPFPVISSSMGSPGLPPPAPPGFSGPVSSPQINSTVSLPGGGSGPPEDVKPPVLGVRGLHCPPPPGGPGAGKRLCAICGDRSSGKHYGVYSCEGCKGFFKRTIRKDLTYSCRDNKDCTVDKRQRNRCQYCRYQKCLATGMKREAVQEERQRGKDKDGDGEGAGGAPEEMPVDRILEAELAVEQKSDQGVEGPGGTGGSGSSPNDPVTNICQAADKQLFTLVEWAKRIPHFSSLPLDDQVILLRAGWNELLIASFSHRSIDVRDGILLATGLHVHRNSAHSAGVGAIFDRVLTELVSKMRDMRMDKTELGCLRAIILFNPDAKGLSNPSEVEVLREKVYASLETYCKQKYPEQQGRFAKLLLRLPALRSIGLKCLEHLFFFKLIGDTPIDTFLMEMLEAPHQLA

[3] = molecular target: Oxysterols receptor LXR-alpha (Homo sapiens) (UniProt Q13133); experiment: Transactivation of GAL4-tagged human LXRalpha ligand binding domain expressed in HEK293T cells at 1 uM after 12 to 14 hrs by dual-glo luciferase reporter gene assay; settings: HEK-293T; how it was run: as §1
Oxysterols receptor LXR-alpha (Homo sapiens), sequence (Q13133 whole entry, the tested form may be a part): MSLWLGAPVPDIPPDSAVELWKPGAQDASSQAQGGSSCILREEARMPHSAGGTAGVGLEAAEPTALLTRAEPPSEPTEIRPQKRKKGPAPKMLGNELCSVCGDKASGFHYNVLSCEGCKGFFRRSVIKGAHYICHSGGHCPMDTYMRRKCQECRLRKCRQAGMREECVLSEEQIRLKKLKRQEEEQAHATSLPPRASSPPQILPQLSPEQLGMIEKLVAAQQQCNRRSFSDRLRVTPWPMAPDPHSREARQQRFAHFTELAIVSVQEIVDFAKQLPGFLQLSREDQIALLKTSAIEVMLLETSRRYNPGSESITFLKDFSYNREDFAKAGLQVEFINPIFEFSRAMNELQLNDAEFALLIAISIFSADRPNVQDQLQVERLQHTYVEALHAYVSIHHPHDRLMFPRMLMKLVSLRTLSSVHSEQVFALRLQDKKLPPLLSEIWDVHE

[4] = molecular target: Peroxisome proliferator-activated receptor alpha (Homo sapiens) (UniProt Q07869); experiment: Transactivation of GAL4-tagged human PPARalpha ligand binding domain expressed in HEK293T cells at 1 uM after 12 to 14 hrs by dual-glo luciferase reporter gene assay; settings: HEK-293T; how it was run: as §1
Peroxisome proliferator-activated receptor alpha (Homo sapiens), sequence (Q07869 whole entry, the tested form may be a part, canonical isoform): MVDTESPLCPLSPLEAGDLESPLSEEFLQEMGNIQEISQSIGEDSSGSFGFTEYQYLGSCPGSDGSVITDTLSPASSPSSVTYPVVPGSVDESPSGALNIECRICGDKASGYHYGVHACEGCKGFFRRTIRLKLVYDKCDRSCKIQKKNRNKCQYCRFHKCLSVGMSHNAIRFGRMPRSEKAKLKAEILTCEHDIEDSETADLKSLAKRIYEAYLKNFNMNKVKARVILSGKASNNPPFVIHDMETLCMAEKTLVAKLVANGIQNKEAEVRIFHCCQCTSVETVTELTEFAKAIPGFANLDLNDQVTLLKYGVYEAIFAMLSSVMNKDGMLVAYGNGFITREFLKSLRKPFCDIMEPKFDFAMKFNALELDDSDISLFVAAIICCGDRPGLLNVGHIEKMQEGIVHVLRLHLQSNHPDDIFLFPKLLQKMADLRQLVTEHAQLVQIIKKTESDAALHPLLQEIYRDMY

[5] = molecular target: Retinoic acid receptor gamma (Homo sapiens) (UniProt P13631); experiment: Antagonist activity at GAL4-tagged human RARgamma isoform 1 ligand binding domain (179 to 454 residues) expressed in HEK293T cells at 1 uM after 12 to 14 hrs by dual-glo luciferase reporter gene assay; settings: HEK-293T; how it was run: as §1
Retinoic acid receptor gamma (Homo sapiens), sequence (P13631 whole entry, the tested form may be a part, canonical isoform): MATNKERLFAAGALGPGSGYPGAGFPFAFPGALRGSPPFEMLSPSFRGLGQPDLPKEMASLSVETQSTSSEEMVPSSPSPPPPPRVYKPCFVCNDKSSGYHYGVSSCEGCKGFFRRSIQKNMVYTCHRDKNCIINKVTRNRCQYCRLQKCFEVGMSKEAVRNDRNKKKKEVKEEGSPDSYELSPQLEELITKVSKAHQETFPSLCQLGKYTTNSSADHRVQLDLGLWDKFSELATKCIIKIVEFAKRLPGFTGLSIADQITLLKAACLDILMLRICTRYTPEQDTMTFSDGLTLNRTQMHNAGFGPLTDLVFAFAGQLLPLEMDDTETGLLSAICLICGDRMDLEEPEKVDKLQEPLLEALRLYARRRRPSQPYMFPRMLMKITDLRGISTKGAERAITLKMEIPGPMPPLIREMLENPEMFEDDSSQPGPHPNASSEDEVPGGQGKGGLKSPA

HeLa [6] = experiment: Selectivity ratio for human FXR expressed in human HeLa cells co-expressing BSEP over GAL4-tagged human CAR isoform 6 ligand binding domain (48 to 324 residues) expressed in HEK293T cells
HeLa [7] = experiment: Selectivity ratio for human FXR expressed in human HeLa cells co-expressing BSEP over GAL4-tagged human RARbeta1 ligand binding domain (177 to 455 residues) expressed in HEK293T cells
HeLa [8] = experiment: Selectivity ratio for human FXR expressed in human HeLa cells co-expressing BSEP over GAL4-tagged human RXRgamma ligand binding domain (229 to 463 residues) expressed in HEK293T cells
HeLa [9] = experiment: Selectivity ratio for human FXR expressed in human HeLa cells co-expressing BSEP over GAL4-tagged human PPARdelta ligand binding domain expressed in HEK293T cells
HeLa [10] = experiment: Selectivity ratio for human FXR expressed in human HeLa cells co-expressing BSEP over GAL4-tagged human PPARgamma ligand binding domain expressed in HEK293T cells

COc1ccc(CNc2c(-c3cc(Cl)ccn3)nc3ccc(Cl)cn23)cc1
Activity [1]: inactive | Activity [2]: inactive | Activity [3]: inactive | Activity [4]: inactive | inhibition [5]: inactive | Selectivity ratio (HeLa [6]): 3000 | Selectivity ratio (HeLa [7]): 3000 | Selectivity ratio (HeLa [8]): 3000 | Selectivity ratio (HeLa [9]): 3000 | Selectivity ratio (HeLa [10]): 3000
